Compound activity as filed in PubChem BioAssay.
Compounds with a hit are over-represented: about 2.3% of the library has one in this group of screens.
MEKK2 WT-MEK5 = raises or lowers MEK5 binding to wildtype human MEKK2 PB1 domain. Q9Y2U5. bead flow cytometry, Alexa488-MEK5 binding to MEKK2 WT; actives lie on both sides. binding response (% of control), % at 10 µM. 290,000 tested, 1.1% active. AID 1531; in the data active = binding response below about 67% or above about 130%
MEKK2 mut-MEK5 = signal of MEK5 binding to mutant human MEKK2 PB1 domain. bead flow cytometry, Alexa488-MEK5 binding to MEKK2 mutant. percent response, % at 10 µM. 290,000 tested, 0.35% active. AID 1530; in the data active = percent response above about 24%, passing the limit was not always enough
MEKK3 PB1 HTS = raises or lowers MEK5 binding to the human MEKK3 PB1 domain; binding response (% of control), % at 10 µM; 290,000 tested, 1.4% active; Q99759; bead-based flow cytometry, Alexa488-MEK5 binding to MEKK3; actives lie on both sides; 0 = blocked by unlabeled MEK5, 100 = vehicle;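 active = binding response more than 3 SD above or below the average of its plate-row segment, actives on both sides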;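 note: Alexa488 bead fluorescence after subtracting the streptavidin-only scavenger bead signal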
ABCG2 block = human ABCG2 inhibition, ABCB1 as counter-screen | Q9UNQ0 | IgMXP3 cells, JC-1 efflux, flow cytometry | AID 1325 | inhibition, % at 6.6 µM | 190,000 tested, 0.1% active;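 active = inhibition above 80%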;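 note: 0% = DMSO and 100% = nicardipine control wells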
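Test system: IgMXP3 (ABCG2) plus far-red-tagged CCRF-Adr (ABCB1) cells / Amount: 3 million cells/mL in well / Reagent: JC-1 transporter substrate / Timing: 10 min compound exposure, 25 °C / Signal: flow cytometry, 530 nm JC-1 signal / Read-out: percent efflux inhibition, scaled nicardipine 100% to DMSO 0% / Benchmarks: nicardipine as high control, DMSO as low control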
ABCB1 inh = blocks JC-1 efflux by human ABCB1 transporter. P08183. CCRF-Adr cells, flow cytometry. 190,000 tested, 0.067% active. inhibition, % at 6.6 µM; in the data active = inhibition above about 40%;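 note: 0% = vehicle and 100% = reference inhibitor; higher value means more JC-1 retained so stronger ABCB1 efflux block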
Target sequence (P08183 whole entry, looked up): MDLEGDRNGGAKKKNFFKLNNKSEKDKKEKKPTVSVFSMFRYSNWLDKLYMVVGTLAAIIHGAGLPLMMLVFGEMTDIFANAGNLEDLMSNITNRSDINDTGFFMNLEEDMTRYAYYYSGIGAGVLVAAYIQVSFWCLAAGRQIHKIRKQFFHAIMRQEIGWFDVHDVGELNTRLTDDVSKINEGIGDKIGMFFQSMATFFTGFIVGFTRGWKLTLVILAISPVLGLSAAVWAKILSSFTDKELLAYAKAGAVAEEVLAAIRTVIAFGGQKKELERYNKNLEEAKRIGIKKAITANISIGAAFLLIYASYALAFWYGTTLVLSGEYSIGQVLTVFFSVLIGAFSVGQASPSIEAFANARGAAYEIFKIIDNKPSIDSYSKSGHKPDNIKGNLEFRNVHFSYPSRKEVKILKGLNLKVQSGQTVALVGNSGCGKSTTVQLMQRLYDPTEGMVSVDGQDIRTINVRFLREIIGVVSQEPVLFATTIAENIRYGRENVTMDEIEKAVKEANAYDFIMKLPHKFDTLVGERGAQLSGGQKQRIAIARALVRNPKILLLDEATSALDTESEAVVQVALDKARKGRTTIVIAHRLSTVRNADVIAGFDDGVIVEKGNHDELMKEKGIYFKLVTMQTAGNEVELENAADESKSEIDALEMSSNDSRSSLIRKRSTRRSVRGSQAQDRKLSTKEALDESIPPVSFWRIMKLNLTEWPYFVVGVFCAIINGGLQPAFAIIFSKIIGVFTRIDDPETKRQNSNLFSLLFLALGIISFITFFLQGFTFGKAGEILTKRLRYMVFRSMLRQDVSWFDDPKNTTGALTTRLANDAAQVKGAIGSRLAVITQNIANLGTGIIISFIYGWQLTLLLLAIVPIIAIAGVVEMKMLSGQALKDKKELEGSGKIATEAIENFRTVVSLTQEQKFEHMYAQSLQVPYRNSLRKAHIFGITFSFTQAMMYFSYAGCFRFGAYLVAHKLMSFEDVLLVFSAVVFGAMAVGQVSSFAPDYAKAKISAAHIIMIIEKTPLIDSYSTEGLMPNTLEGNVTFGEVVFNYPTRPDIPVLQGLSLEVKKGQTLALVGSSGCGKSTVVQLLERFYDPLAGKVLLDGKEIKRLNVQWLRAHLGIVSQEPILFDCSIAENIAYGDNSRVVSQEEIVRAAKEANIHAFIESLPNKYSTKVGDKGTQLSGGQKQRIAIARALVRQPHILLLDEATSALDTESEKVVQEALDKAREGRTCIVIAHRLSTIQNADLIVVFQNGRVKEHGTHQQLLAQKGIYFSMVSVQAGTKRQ
MEKK2wt confirm = raises or lowers MEK5 binding to wildtype human MEKK2, retest; AID 1892; 5,900 tested, 2.4% active; shares compounds with MEKK3 PB1 HTS; bead flow cytometry, Alexa488-MEK5 binding to MEKK2 WT; actives lie on both sides; binding response (% of control), % at 10 µM; in the data active = binding response below about 16% or above about 210%; inactive = in between
MEKK2mut-MEK5 = signal of MEK5 binding to mutant human MEKK2, retest; shares compounds with MEKK3 PB1 HTS; bead flow cytometry, Alexa488-MEK5 binding to MEKK2 mutant; percent response, % at 10 µM; 5,900 tested, 2% active; AID 1893; in the data active = percent response mostly above about 71%, no sharp cut-off; inactive = mostly below about 38%;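 note: higher means compound restores mutant binding toward wildtype level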
MEKK3 confirm = MEKK3-MEK5 PB1 inhibition, single concentration confirmation; bead flow cytometry, Alexa488-MEK5 binding to MEKK3; active compounds read low; binding response (% of control), % at 10 µM; AID 1894; shares compounds with MEKK3 PB1 HTS; 5,900 tested, 1.8% active;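 active = binding response below 72% of control, or above a set upper limit, though filed actives all read lower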;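 note: 100% = DMSO only wells and 0% = binding blocked by excess unlabeled MEK5; lower values mean stronger disruption of MEK5 binding to MEKK3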
The depositor's hits bear a star; . = no result given; [ ] = dose if it differs, or a comment.

SMILES | MEKK2 WT-MEK5 | MEKK2 mut-MEK5 | MEKK3 PB1 HTS | ABCG2 block | ABCB1 inh | MEKK2wt confirm | MEKK2mut-MEK5 | MEKK3 confirm
Cc1cnc(C)c(N(C)NC(=S)Nc2ccccc2)n1 | 105 | 5 | 106 | 0 | 0 | . | . | .
COc1ccc(CNC(=O)CN(Cc2ccccc2)C(=O)CCC(=O)Nc2nccs2)cc1 | 97 | -9 | 101 | . | . | . | . | .
CCOC(=O)N1CCN(C(=O)c2nn(C)c3c2CSc2ccccc2-3)CC1 | 105 | 3 | 103 | . | . | . | . | .
CCOC(=O)c1c(NC(=O)CCC(=O)N2CCOCC2)sc2c1CC(C)(C)OC2 | 85 | -1 | 79*[inhibitor] | 2 | 0 | 100 | 6 | 101
c1ccc(Cc2ccc(OCCCNC3CCCC3)cc2)cc1 | 138* | 13 | 108 | 1 | 0 | 128 | 10 | 102
Cc1ccc(C(=O)COC(=O)c2c(C)cc(=O)oc2C)cc1[N+](=O)[O-] | 106 | 1 | 160* | 6 | 1 | 105 | 8 | 102
COc1ccc(NC(=O)CN(c2ccc(OC)c(Cl)c2)S(=O)(=O)c2ccccc2)cc1 | 100 | 2 | 103 | . | . | . | . | .
CC1=C(C(=O)OC(C)C)C(C2CC=CCC2)NC(=O)N1 (configuration not stated) | -4.0*[inhibitor] | -40 | 0.0*[inhibitor] | 2 | 0 | 103 | 10 | 105
CCN1CCC(CNCc2cn(-c3ccc(OC)cc3)nc2-c2ccccc2Cl)C1 (configuration not stated) | 180* | 34 | 104 | 10 | 2 | 189 | 69 | 113
Cc1ccc(C(=O)/C=C/c2c[nH]c3ccccc23)cc1 | 102 | -3 | 101 | 2 | 0 | . | . | .
CCCCC1=C([O-])C2N=CC=CC2=[N+](c2ccccn2)C1=O (configuration not stated) | 102 | 0 | 138* | 7 | 1 | 35 | -25 | 82
CN(C)c1ccc(NS(=O)(=O)c2ccc(Cl)cc2)cc1 | 102 | 3 | 135* | -9 | -1 | 99 | -3 | 97
O=C(NNC(=O)c1ccc2[nH]c(=O)c(=O)[nH]c2c1)c1cccc(Br)c1 | 93 | -2 | 96 | . | . | . | . | .
COc1ccccc1C1c2ccc3ccccc3c2Oc2ncn(CCN(C)C)c(=N)c21 (configuration not stated) | 153* | 32* | 115 | . | . | 150 | 29 | 107
N#C/C(=C/c1ccc(-c2ccc(S(N)(=O)=O)cc2)o1)c1nc2ccccc2s1 | 28*[inhibitor] | 45 | 63*[inhibitor] | 42 | 37 | 96 | 3 | 103
Cc1cccc(C(=O)NNC(=O)C2CCN(C(=O)OC(C)(C)C)CC2)c1 | 103 | 8 | 103 | . | . | . | . | .
CCC(C)(C)NC(=O)C(C(C)C)N(CC1CCCO1)C(=O)CNS(=O)(=O)c1ccccc1 (configuration not stated) | 99 | 5 | 102 | . | . | . | . | .
[O-][n+]1onc2c1CCc1c-2nc(-c2ccccc2)n1OCc1ccccc1 | 103 | 2 | 106 | 0 | 0 | . | . | .
COc1ccccc1N1CCN(C(=O)c2ccc3[nH]c4c(c3c2)CCCC4)CC1 | 107 | 1 | 145* | 4 | 1 | 97 | 0 | 106
CC(C)(Oc1ccc(Br)cc1Cl)C(=O)Nc1ccon1 | 103 | 5 | 101 | . | . | . | . | .
COc1ccc2nc(N(CCN(C)C)C(=O)c3ccc4ccccc4c3)sc2c1 | 132 | 8 | 101 | . | . | . | . | .
COc1ccc(CCNC(=O)C(=O)NCc2ccccn2)cc1 | 117 | 5 | 135* | 0 | 0 | 98 | -7 | 98
COc1ccc(CNC(=O)/C(C#N)=C2\N=C(NC(=O)c3cccs3)c3ccccc32)cc1 | 93 | 0 | 74*[inhibitor] | 0 | 0 | 100 | 3 | 108
CCOC(=O)CCC(=O)NCc1ccc2[nH]c(C)cc2c1 | 81 | -5 | 82*[inhibitor] | 16 | 0 | 94 | 0 | 100
CCCNC(=O)Cn1c(=O)/c(=C\c2ccc(-c3cccc([N+](=O)[O-])c3)o2)s/c1=C\C(=O)C(C)(C)C | 76 | -3 | 99 | -9 | 0 | . | . | .
